Experimental data from ChEMBL document CHEMBL4270600, “Pyrazinyl ureas revisited: 1-(3-(Benzyloxy)pyrazin-2-yl)-3-(3,4-dichlorophenyl)urea, a new blocker of Aβ-induced mPTP opening for Alzheimer's disease” (Eur J Med Chem, 2018).

How the values were obtained:
[1] = molecular target: Peptidyl-prolyl cis-trans isomerase F, mitochondrial (Mus musculus) (UniProt Q99KR7); assay: Blockade of amyloid beta (1 to 42)-induced cypD-mediated mPTP opening in mouse HT22 cells assessed as green to red fluorescence ratio at 5 uM preincubated for 10 mins followed by amyloid beta (1 to 42) addition measured at 1 hr time interval for 3 hrs by JC-1 staining based fluorescence assay (reference value: 100%); type: cell-based
Chain of Peptidyl-prolyl cis-trans isomerase F, mitochondrial (Mus musculus) (Q99KR7 whole entry): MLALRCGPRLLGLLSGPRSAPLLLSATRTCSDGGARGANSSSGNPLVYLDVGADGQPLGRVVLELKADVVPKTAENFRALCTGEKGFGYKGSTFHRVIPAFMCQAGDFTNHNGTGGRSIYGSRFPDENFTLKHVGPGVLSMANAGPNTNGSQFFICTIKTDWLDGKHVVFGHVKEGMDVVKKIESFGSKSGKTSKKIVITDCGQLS
How it was run: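 HT-22 mouse hippocampal cells were grown in DMEM with 10% FBS and seeded at 30,000/well the day before. They were loaded with 7.5 μM JC-1 (final) in phenol red-free Opti-MEM for 1 h 15 min at 37 °C, then PBS-washed. Test agent at 5 μM in Opti-MEM was added for 10 min at 37 °C, then 5 μM Aβ1–42 solution. Red (ex 530/em 580) and green (ex 485/em 530) fluorescence was read hourly for 3 h. The green/red ratio was expressed as percent change normalized to vehicle control (100%), from duplicate averages.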

HT-22 [2] = assay: Induction of mitochondrial energy production impairment in mouse HT22 cells assessed as ATP production at 5 uM after 7 hrs by luciferase reporter gene assay relative to control; type: cell-based; settings: ht-22, 7 h
How it was run: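 HT-22 cells were seeded at 10,000/well the day before. Test agent was added as a 10 μM solution (25 μL) without Aβ and incubated 7 h at 37 °C. Cells were PBS-washed and lysed in 1% Triton X-100/TBST, and protein was measured by BCA. Equal lysate amounts were assayed for ATP by luciferase kit. Levels were expressed relative to vehicle control, from duplicate averages.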

HT-22 [3] = assay: Neuroprotection against amyloid beta (1 to 42)-induced deterioration of mitochondrial ATP production in mouse HT22 cells assessed as ATP recovery at 5 uM preincubated for 10 mins followed by amyloid beta (1 to 42) addition and measured after 7 hrs by luciferase reporter gene assay relative to control; type: functional
How it was run: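 HT-22 cells were seeded at 10,000/well the day before. Test agent was added as a 10 μM solution (25 μL) for 10 min at 37 °C, then 25 μL of 10 μM Aβ1–42 solution, followed by 7 h at 37 °C. Lysates (1% Triton X-100/TBST) were equalized by BCA protein and assayed for ATP with a luciferase kit. Vehicle control was subtracted, and percent recovery was calculated against Aβ-treated vehicle control, from duplicate averages.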

[4] = Cytotoxicity against mouse HT22 cells assessed as cell viability at 5 uM after 24 hrs by MTT assay relative to control; type: cell-based, HT-22; settings: read-out: Activity
How it was run: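 HT-22 cells were seeded at 5000/well and treated with 5 μM test agent for 24 h at 37 °C. MTT was added for 2 h at 37 °C. Formazan was dissolved in 10% Triton X-100 in isopropanol with 0.1 M HCl for 1 h at room temperature. Absorbance was read at 570 nm, vehicle control subtracted, and viability expressed as percent of control, from duplicate averages.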

[5] = molecular target: Voltage-gated inwardly rectifying potassium channel KCNH2 (Homo sapiens, UniProt Q12809); assay: Displacement of [3H]-astemizole from human ERG expressed in HEK293 cell membranes after 1 hr by microbeta counting method
Chain of Voltage-gated inwardly rectifying potassium channel KCNH2 (Q12809 whole entry): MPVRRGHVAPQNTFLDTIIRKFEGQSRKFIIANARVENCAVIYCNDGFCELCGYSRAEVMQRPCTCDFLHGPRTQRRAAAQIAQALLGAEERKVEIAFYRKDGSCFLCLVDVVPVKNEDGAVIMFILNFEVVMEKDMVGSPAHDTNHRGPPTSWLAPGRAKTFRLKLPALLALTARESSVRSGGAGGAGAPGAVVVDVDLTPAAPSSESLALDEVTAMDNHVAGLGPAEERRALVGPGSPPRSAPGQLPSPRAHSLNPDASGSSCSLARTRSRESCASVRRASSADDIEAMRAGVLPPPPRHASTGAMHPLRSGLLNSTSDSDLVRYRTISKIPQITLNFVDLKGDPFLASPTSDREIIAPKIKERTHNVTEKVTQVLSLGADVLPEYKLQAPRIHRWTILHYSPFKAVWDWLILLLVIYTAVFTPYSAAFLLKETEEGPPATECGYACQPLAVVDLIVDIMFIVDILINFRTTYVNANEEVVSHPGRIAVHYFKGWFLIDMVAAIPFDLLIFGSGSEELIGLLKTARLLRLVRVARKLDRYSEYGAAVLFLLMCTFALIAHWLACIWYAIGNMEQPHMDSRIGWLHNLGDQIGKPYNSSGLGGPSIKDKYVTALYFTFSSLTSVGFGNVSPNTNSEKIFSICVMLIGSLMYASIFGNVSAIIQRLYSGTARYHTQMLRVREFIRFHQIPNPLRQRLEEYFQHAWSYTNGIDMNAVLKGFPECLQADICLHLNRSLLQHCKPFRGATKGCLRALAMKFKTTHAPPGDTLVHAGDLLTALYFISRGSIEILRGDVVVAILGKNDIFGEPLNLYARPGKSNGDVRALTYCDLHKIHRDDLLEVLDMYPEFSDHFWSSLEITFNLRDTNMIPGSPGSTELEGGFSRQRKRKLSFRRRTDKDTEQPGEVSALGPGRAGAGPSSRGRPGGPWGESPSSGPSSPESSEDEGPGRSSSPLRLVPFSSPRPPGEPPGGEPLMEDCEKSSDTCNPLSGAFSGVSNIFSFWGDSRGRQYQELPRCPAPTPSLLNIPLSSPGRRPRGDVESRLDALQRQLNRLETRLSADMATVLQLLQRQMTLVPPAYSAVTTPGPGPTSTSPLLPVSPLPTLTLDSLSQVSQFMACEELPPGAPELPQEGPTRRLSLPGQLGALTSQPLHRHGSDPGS
How it was run: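 Radioligand binding used 2.5 µg HEK-293 membranes expressing human ERG in 50 mM Hepes pH 7.4, 60 mM KCl, 0.1% BSA, with 4 nM [³H]astemizole. Incubation was 1 h at room temperature, followed by filtration through PEI-presoaked filtermat and scintillation counting. Non-specific binding was defined with 0.1 µM astemizole. Each competitor was tested at 5–6 concentrations in duplicate tubes, with isotherms from two assays.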

SMILES | Ratio [1] | Activity (HT-22 [2]) | Activity (HT-22 [3]) | viability at 24 h, 5 µM [4] | IC50 [5]
O=C(Nc1nccnc1OCc1ccc(Cl)cc1)Nc1cccc2ccccc12 | 60% | – | – | – | –
O=C(Nc1cccc(Cl)c1)Nc1nccnc1OCc1cccc(F)c1 | 39% | – | – | – | –
CN1CCN(CCNC(=O)Nc2nccnc2OCc2cccc(Cl)c2)CC1 | 34% | 96.1% | 17.7% | – | –
CN1CCN(CCNC(=O)Nc2nccnc2OCc2ccccc2)CC1 | 43% | 97.2% | 0.7% | – | –
CC(C)(C)NC(=O)Nc1nccnc1OCc1ccccc1 | 51% | – | – | – | –
O=C(Nc1cccc(Cl)c1)Nc1nccnc1OCc1ccccc1Cl | 55% | – | – | – | –
O=C(Nc1ccccc1)Nc1nccnc1OCc1cccc(Cl)c1 | 59% | – | – | – | –
O=C(Nc1ccc(Cl)c(Cl)c1)Nc1nccnc1OCc1ccccc1 | 29% | 148.6% | 71.2% | 139% | 11.3 µM
CC(C)(C)CC(C)(C)NC(=O)Nc1nccnc1OCc1cccc(F)c1 | 29% | 98.9% | 32.9% | – | –
CC(C)(C)NC(=O)Nc1nccnc1OCc1cccc(F)c1 | 55% | – | – | – | –
CC(C)(C)CC(C)(C)NC(=O)Nc1nccnc1OCc1ccc(Cl)cc1 | 35% | 85.7% | -1.7% | – | –
CC(C)(C)CC(C)(C)NC(=O)Nc1nccnc1OCc1ccccc1Cl | 59% | – | – | – | –
CC(C)(C)NC(=O)Nc1nccnc1OCc1ccccc1Cl | 28% | 55.3% | – | – | –
CCNC(=O)Nc1nccnc1OCc1cccc(Cl)c1 | 60% | – | – | – | –
O=C(NCc1ccccc1)Nc1nccnc1OCc1ccccc1Cl | 33% | 96.9% | 71.3% | 84.8% | –
O=C(NCCCl)Nc1nccnc1OCc1cccc(Cl)c1 | 73% | – | – | – | –
CN1CCN(CCNC(=O)Nc2nccnc2OCc2ccccc2Cl)CC1 | 34% | – | – | – | –
O=C(NCCN1CCNCC1)Nc1nccnc1OCc1ccccc1Cl | 37% | 70% | – | – | –
O=C(Nc1cccc(F)c1)Nc1nccnc1OCc1cccc(Cl)c1 | 50% | – | – | – | –
NC(=O)CN1CCCC1=O [PIRACETAM] | – | 88% | 127% | – | –
O=C(NCCCl)Nc1nccnc1OCc1ccccc1 | 53% | – | – | – | –
CC(C)(C)CC(C)(C)NC(=O)Nc1nccnc1OCc1ccccc1 | 25% | 86% | -59% | – | –
O=C(NCCCl)Nc1nccnc1OCc1ccccc1Cl | 72% | – | – | – | –
O=C(Nc1cccc(Cl)c1)Nc1nccnc1OCc1cccc(Cl)c1 | 29% | 85.4% | -3.5% | – | –
O=C(Nc1ccccc1)Nc1nccnc1OCc1ccccc1Cl | 39% | 66.9% | – | – | –
O=C(Nc1ccccc1)Nc1nccnc1OCc1ccccc1 | 44% | – | – | – | –
O=C(Nc1ccccc1)Nc1nccnc1OCc1cccc(F)c1 | 30% | – | – | – | –
O=C(Nc1nccnc1OCc1ccccc1)NC1CCCCCC1 | 33% | 103.4% | 45.7% | 59% | –
CC(C)(C)CC(C)(C)NC(=O)Nc1nccnc1OCc1ccc(F)cc1 | 17% | – | – | – | –
